Published values collected from several papers.
Target: Alpha-glucosidase MAL12 (MAL12, Saccharomyces cerevisiae S288c, UniProt P53341)
Observed: enzyme activity
Mode: inhibitor

Structure (SMILES) | assay | setting | IC50 [µM]
C[C@H]1CN(C(=O)Nc2ccc(C(F)(F)F)cc2)CCN1c1ccnc(Nc2ccc(Cl)c(OCc3ccccc3)c2)n1 | absorbance | pH 6.9 | 1.5
CC1(C)CC(=O)C2=C(C1)n1c(=O)c3ccccc3c(=O)n1C2c1cn(-c2ccccc2)nc1-c1ccccc1 (stereo not shown) | absorbance |  | 74.2
COc1ccc(-c2nc3ncnn3c(-c3cccs3)c2N)cc1 | absorbance |  | 120
C[C@H]1CN(C(=O)Nc2ccc(C(F)(F)F)cc2)CCN1c1ccnc(Nc2ccc(C(F)(F)F)cc2)n1 | absorbance | pH 6.9 | 2.63
CCCCCCCCCCCCCCCCCC(=O)OCC(C)(C)CC1=C(O)C(=O)c2ccccc2C1=O |  |  | 25.7
CC1(C)CC(=O)C2=C(C1)n1c(=O)c3ccccc3c(=O)n1C2c1cn(-c2ccccc2)nc1-c1ccc(Br)cc1 (stereo not shown) | absorbance |  | 353
COc1ccc(-c2c(N)c(-c3ccc(C)cc3)nc3ncnn23)cc1 | absorbance |  | 89.3
COc1cc(O)c2c(c1)oc(=O)c1c3cc(O)c(O)cc3oc21 | absorbance |  | 39.1
C[C@@H]1CN(C(=O)Nc2ccc(C(F)(F)F)cc2)CCN1c1ccnc(Nc2ccc(Cl)cc2)n1 | absorbance | pH 6.9 | 3.47
Nc1c(-c2ccccc2)nc2ncnn2c1-c1cccc(Cl)c1 | absorbance |  | 82.5
CCCCCCCCCCCCCC(=O)OCC(C)(C)CC1=C(O)C(=O)c2ccccc2C1=O |  |  | 5.3
CC(=O)C1=C(C)n2c(=O)c3ccccc3c(=O)n2C1c1cn(-c2ccccc2)nc1-c1ccc([N+](=O)[O-])cc1 (stereo not shown) | absorbance |  | 86.7
C[C@H]1CN(C(=O)Nc2ccc(C(F)(F)F)cc2)CCN1c1ccnc(Nc2cccc([N+](=O)[O-])c2)n1 | absorbance | pH 6.9 | 1.03
Cc1ccc(-c2nc3ncnn3c(-c3ccc(Cl)cc3)c2N)cc1 | absorbance |  | 54.6
C[C@H]1CN(C(=O)Nc2ccc(C(F)(F)F)cc2)CCN1c1ccnc(Nc2ccccc2O)n1 | absorbance | pH 6.9 | 5.13
Cc1ccc(-c2nn(-c3ccccc3)cc2C2C3=C(CC(C)(C)CC3=O)n3c(=O)c4ccccc4c(=O)n32)cc1 (stereo not shown) | absorbance |  | 282
